pEC50, pKd: −log10 of the molar value. Activity calls are given as the source filed them. The rule behind the calls is not given here.
Experiments:
[1] = molecular target: Programmed cell death protein 1/Programmed cell death 1 ligand 1 (Homo sapiens, UniProt Q9NZQ7); assay: Inhibition of human PDL1 expressed in CHO-K1 cells co-expressing aAPC assessed as reduction in PDL1 interaction with human PD1 expressed in Jurkat T cells incubated for 18 hrs by Bio-Glo reagent based luminescence assay; assay type: cell-based
Outline: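 In the PD-1/PD-L1 blockade bioassay, activity is expressed as EC50, with anti-PD-1 antibody as positive control.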

[2] = molecular target: T1, Programmed cell death 1 ligand 1 (Homo sapiens, UniProt Q9NZQ7); assay: Binding affinity to FC-tagged human PDL1 by SPR assay
Outline: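 Surface plasmon resonance against hPD-L1, reported as equilibrium dissociation constant (K_D).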

[3] = organism: Homo sapiens; assay: Induction of IFN-gamma secretion in human CD4+ T cells in presence of dendritic cells incubated for 7 days by AlphaLISA based mixed lymphocyte reaction assay; assay type: functional, cell-based
Outline: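 CD4+ T cells were cultured 7 days, either alone or with monocyte-derived dendritic cells, with or without test agent; anti-PD-1 antibody was run as comparator. IFN-γ in culture supernatants was measured as the activation read-out. Mean ± SD is from experiments in triplicate.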

[4] = molecular target: T1, Programmed cell death 1 ligand 1; assay: Induction of Flag-tagged human PDL1 dimerization assessed as shortening of retention time of PD-L1 at 12 uM incubated for 10 mins by size-exclusion chromatography

T1 sequence (Q9NZQ7 whole entry): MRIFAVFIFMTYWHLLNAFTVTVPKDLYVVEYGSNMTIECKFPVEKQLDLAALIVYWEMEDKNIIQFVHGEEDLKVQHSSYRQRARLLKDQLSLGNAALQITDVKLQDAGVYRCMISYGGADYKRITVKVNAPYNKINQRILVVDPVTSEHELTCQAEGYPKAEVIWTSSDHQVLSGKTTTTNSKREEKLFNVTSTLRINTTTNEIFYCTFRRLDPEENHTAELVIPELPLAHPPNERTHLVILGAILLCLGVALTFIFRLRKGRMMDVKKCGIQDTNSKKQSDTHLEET
Chain of Programmed cell death protein 1/Programmed cell death 1 ligand 1 (Q15116 whole entry): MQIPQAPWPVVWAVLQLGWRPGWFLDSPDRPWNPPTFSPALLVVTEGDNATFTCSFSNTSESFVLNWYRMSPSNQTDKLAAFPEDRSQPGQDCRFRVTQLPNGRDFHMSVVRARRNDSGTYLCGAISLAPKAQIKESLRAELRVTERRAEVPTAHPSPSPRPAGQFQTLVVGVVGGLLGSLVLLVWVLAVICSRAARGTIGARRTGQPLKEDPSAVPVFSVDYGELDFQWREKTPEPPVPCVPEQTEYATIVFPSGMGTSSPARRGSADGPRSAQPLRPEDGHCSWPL
Chain of Programmed cell death protein 1/Programmed cell death 1 ligand 1 (Q9NZQ7 whole entry): as the sequence (Q9NZQ7 whole entry) above

Row | SMILES | pEC50 [1] | pKd [2] | Activity [3] | Activity [4]
1 | Cc1c(COc2cccc(OCc3cncc(C#N)c3)c2)cccc1-c1cccc(COc2ccc(CN[C@H](CO)C(=O)O)c(OCc3cncc(C#N)c3)c2)c1C | < 4.00 | 8.43 |  | 
2 | Cc1c(COc2ccc(CN[C@H](CO)C(=O)O)c(OCc3cncc(C#N)c3)c2)cccc1-c1cccc(COc2ccc(CN[C@H](CO)C(=O)O)c(OCc3cncc(C#N)c3)c2)c1 | 5.08 | 9.70 |  | 
3 | Cc1c(COc2ccc(CN[C@H](CO)C(=O)O)cc2)cccc1-c1cccc(COc2ccc(CN[C@H](CO)C(=O)O)c(OCc3cncc(C#N)c3)c2)c1C |  | 9.54 |  | 
4 | Cc1c(COc2ccc(CN[C@H](CO)C(=O)O)c(OCc3cncc(C#N)c3)c2)cccc1-c1ccccc1 | < 4.52 | 8.96 |  | 
5 | COc1cc(OCc2cccc(-c3cccc(COc4ccc(CN[C@H](CO)C(=O)O)c(OCc5cncc(C#N)c5)c4)c3C)c2C)ccc1CN[C@H](CO)C(=O)O | 5.02 | 9.68 |  | 
6 | Cc1ccccc1-c1cccc(COc2ccc(CN[C@H](CO)C(=O)O)c(OCc3cncc(C#N)c3)c2)c1C |  | 8.52 |  | 
7 | Cc1c(COc2ccc(CN[C@H](CO)C(=O)O)c(OCc3cncc(C#N)c3)c2)cccc1-c1cccc(COc2ccc(CN[C@H](CO)C(=O)O)c(OCc3cncc(C#N)c3)c2)c1C | 6.00 | 10.72 | Dose-dependent effect | Active

— ChEMBL document CHEMBL4433267, “Symmetry-based ligand design and evaluation of small molecule inhibitors of programmed cell death-1/programmed death-ligand 1 interaction” (Bioorg Med Chem Lett, 2019)
